Assay results as given in ChEMBL document CHEMBL4680065, “Pharmacophore-based screening of diamidine small molecule inhibitors for protein arginine methyltransferases” (RSC Med Chem, 2021).

Molecular target: T1, Protein arginine N-methyltransferase 7 (Homo sapiens, UniProt Q9NVM4)
T1 sequence (Q9NVM4 whole entry): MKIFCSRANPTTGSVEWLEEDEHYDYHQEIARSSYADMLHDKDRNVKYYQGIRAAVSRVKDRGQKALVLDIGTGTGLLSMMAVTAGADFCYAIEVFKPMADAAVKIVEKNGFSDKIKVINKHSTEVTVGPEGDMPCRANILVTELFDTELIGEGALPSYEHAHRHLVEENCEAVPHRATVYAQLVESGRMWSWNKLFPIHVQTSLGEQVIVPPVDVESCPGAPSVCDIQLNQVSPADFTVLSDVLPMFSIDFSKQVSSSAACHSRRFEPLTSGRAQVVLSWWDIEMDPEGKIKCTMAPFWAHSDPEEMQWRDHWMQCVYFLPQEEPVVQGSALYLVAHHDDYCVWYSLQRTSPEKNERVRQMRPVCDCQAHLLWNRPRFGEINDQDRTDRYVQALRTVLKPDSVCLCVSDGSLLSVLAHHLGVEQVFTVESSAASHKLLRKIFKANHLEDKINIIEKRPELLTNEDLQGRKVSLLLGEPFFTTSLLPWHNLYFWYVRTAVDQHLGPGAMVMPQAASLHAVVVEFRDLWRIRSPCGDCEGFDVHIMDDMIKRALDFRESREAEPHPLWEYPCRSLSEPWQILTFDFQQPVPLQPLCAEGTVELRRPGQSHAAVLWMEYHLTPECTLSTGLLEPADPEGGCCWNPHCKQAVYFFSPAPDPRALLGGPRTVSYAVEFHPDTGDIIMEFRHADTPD
Experiment: Inhibition of recombinant GST-tagged PRMT7 (unknown origin) expressed in Escherichia coli using biotin-labeled SMD1 as substrate incubated for 120 mins in presence of [3H]-SAM cofactor by scintillation proximity assay
Procedure, shortened: (§1)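 The inhibitor was serially diluted and added to the enzyme, [3H]-SAM and substrate mixture, and methylated substrate was quantified by scintillation proximity assay. Reactions were held at initial rate, with yield under 10% and substrate near Km. PRMT3, PRMT8 and G9a were His-tagged human proteins, and PRMT7 was GST-tagged, all expressed in E. coli and affinity-purified.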

SMILES	IC50 [µM]
Nc1nc(N)c2nc3c(ccc4ccccc43)nc2n1	126
c1cc2cc(-c3ccc4oc(C5=NCCN5)cc4c3)[nH]c2cc1C1=NCCN1	248
CNCC(=O)NC1=CC2C(=O)c3ccc(NC(=O)CNC)cc3C(=O)C2C=C1 (stereo not given)	288
CNC(=N)N/N=C(/C)c1ccc2oc3ccc(/C(C)=N/NC(=N)NC)cc3c2c1	23.3

Molecular target: Protein arginine N-methyltransferase 6 (Homo sapiens, UniProt Q96LA8)
Experiment: Inhibition of PRMT6 (unknown origin) using biotin-labeled SMD1 as substrate incubated for 30 mins in presence of [3H]-SAM cofactor by scintillation proximity assay

Sequence of Protein arginine N-methyltransferase 6 (Q96LA8 whole entry): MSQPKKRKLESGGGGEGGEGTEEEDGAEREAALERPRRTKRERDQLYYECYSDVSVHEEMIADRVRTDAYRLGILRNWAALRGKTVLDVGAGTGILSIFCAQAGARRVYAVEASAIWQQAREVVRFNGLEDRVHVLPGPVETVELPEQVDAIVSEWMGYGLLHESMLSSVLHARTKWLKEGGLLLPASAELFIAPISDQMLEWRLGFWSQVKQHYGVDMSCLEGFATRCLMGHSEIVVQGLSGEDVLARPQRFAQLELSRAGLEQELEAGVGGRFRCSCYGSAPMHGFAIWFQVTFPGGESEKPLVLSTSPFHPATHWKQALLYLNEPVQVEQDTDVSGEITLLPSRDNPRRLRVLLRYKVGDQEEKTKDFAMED

SMILES	IC50 [µM]
Nc1nc(N)c2nc3c(ccc4ccccc43)nc2n1	62.9
c1cc2cc(-c3ccc4oc(C5=NCCN5)cc4c3)[nH]c2cc1C1=NCCN1	12.9
CNCC(=O)NC1=CC2C(=O)c3ccc(NC(=O)CNC)cc3C(=O)C2C=C1 (stereo not given)	84.5
CNC(=N)N/N=C(/C)c1ccc2oc3ccc(/C(C)=N/NC(=N)NC)cc3c2c1	6.01

Molecular target: T2, Histone-arginine methyltransferase CARM1 (Homo sapiens, UniProt Q86X55)
T2 sequence (Q86X55 whole entry): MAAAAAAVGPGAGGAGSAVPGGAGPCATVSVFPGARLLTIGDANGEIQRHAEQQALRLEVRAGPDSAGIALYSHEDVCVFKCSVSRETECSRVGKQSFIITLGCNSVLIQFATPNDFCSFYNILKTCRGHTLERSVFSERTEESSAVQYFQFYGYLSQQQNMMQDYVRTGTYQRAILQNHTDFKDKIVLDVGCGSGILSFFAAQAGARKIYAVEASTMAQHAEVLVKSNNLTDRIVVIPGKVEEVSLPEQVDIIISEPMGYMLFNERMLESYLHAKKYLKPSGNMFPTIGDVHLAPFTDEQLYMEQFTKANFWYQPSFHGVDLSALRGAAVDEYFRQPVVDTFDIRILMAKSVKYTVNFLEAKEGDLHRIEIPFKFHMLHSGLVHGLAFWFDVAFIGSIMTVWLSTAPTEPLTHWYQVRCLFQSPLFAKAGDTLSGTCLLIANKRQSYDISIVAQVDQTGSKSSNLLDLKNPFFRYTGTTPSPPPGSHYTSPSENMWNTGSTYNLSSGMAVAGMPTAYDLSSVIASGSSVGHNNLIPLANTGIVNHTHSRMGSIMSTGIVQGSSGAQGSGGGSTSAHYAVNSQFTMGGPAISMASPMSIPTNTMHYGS
Experiment: Inhibition of recombinant GST-tagged CARM1 (unknown origin) expressed in Escherichia coli using […] incubated for 120 mins in presence of [3H]-SAM cofactor by radioactive filter plate assay

SMILES	IC50 [µM]
Nc1nc(N)c2nc3c(ccc4ccccc43)nc2n1	9.1
c1cc2cc(-c3ccc4oc(C5=NCCN5)cc4c3)[nH]c2cc1C1=NCCN1	155
CNCC(=O)NC1=CC2C(=O)c3ccc(NC(=O)CNC)cc3C(=O)C2C=C1 (stereo not given)	12.4
CNC(=N)N/N=C(/C)c1ccc2oc3ccc(/C(C)=N/NC(=N)NC)cc3c2c1	15.5

Molecular target: T3, Histone-lysine N-methyltransferase EHMT2 (Homo sapiens, UniProt Q96KQ7)
T3 sequence (Q96KQ7 whole entry): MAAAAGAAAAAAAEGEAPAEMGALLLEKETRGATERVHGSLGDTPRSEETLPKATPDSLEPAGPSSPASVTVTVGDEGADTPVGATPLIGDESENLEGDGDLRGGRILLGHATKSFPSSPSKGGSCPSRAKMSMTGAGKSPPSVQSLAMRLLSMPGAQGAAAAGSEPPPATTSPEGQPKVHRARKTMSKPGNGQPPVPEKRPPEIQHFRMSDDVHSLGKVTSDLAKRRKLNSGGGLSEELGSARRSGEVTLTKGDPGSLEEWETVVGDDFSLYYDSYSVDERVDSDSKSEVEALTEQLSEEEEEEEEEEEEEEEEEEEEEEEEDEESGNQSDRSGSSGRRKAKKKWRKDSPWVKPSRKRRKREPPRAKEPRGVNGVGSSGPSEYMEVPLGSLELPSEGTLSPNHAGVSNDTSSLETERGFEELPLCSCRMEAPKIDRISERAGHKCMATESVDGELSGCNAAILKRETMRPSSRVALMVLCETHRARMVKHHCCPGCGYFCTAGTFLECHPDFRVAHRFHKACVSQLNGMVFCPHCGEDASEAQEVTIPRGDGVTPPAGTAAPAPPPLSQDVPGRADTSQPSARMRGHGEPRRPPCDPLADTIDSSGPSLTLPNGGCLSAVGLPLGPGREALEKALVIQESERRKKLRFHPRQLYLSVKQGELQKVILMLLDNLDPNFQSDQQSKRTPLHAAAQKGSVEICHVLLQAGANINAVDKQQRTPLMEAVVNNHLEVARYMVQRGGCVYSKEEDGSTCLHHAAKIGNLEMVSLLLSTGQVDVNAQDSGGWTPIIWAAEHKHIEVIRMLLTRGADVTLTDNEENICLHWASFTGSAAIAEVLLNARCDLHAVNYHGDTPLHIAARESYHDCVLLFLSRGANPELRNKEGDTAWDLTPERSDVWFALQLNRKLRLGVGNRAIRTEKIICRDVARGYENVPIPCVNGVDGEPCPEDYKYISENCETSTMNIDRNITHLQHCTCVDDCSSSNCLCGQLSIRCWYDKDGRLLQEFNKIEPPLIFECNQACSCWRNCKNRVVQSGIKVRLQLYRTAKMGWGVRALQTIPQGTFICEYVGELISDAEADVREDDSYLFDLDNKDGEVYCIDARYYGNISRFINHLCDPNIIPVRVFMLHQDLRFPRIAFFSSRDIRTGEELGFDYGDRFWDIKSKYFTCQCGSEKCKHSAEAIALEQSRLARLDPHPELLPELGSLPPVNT
Experiment: Inhibition of recombinant His-tagged human G9a expressed in Escherichia coli BL21 (DE3) using biotin-labeled histone H3-20 peptide as substrate incubated for 30 mins in presence of [3H]-SAM cofactor by scintillation proximity assay
Procedure, shortened: as §1

SMILES	IC50 [µM]
Nc1nc(N)c2nc3c(ccc4ccccc43)nc2n1	81.5
c1cc2cc(-c3ccc4oc(C5=NCCN5)cc4c3)[nH]c2cc1C1=NCCN1	39.7
CNCC(=O)NC1=CC2C(=O)c3ccc(NC(=O)CNC)cc3C(=O)C2C=C1 (stereo not given)	> 1000
CNC(=N)N/N=C(/C)c1ccc2oc3ccc(/C(C)=N/NC(=N)NC)cc3c2c1	4.7

Molecular target: Protein arginine N-methyltransferase 8 (Homo sapiens, UniProt Q9NR22)
Experiment: Inhibition of recombinant His-tagged human PRMT8 expressed in Escherichia coli BL21 (DE3) using biotin-labeled histone H4-20 peptide as substrate incubated for 8 mins in presence of [3H]-SAM cofactor by scintillation proximity assay
Procedure, shortened: as §1

Sequence of Protein arginine N-methyltransferase 8 (Q9NR22 whole entry): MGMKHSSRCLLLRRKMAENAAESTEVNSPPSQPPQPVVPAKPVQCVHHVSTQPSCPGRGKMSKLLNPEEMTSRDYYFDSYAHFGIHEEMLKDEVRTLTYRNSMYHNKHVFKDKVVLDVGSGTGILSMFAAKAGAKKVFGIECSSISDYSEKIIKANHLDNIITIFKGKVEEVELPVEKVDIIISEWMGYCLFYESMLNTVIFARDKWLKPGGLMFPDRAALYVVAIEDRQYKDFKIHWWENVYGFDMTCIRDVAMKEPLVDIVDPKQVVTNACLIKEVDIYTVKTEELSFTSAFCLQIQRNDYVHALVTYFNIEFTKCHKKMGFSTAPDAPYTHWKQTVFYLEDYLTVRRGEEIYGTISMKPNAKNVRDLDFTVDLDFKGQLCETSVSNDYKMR

SMILES	IC50 [µM]
Nc1nc(N)c2nc3c(ccc4ccccc43)nc2n1	167
c1cc2cc(-c3ccc4oc(C5=NCCN5)cc4c3)[nH]c2cc1C1=NCCN1	60.1
CNCC(=O)NC1=CC2C(=O)c3ccc(NC(=O)CNC)cc3C(=O)C2C=C1 (stereo not given)	43.7
CNC(=N)N/N=C(/C)c1ccc2oc3ccc(/C(C)=N/NC(=N)NC)cc3c2c1	17.6

Molecular target: PRMT5/MEP50 complex (Homo sapiens, UniProt O14744)
Experiment: Inhibition of PRMT5/MEP50 (unknown origin) using biotin-labeled histone H4-20 peptide as substrate incubated for 8 mins in presence of [3H]-SAM cofactor by scintillation proximity assay
Assay type: protein-complex assay
Procedure, shortened: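 Part of a methyltransferase selectivity panel. Test compound was serially diluted into a mixture of enzyme, [3H]-SAM cofactor and substrate. Methylated substrate was quantified by scintillation proximity assay. Reactions were held at initial-rate conditions with substrate turnover under 10%, and substrate concentrations were near Km.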

Sequence of PRMT5/MEP50 complex (O14744 whole entry): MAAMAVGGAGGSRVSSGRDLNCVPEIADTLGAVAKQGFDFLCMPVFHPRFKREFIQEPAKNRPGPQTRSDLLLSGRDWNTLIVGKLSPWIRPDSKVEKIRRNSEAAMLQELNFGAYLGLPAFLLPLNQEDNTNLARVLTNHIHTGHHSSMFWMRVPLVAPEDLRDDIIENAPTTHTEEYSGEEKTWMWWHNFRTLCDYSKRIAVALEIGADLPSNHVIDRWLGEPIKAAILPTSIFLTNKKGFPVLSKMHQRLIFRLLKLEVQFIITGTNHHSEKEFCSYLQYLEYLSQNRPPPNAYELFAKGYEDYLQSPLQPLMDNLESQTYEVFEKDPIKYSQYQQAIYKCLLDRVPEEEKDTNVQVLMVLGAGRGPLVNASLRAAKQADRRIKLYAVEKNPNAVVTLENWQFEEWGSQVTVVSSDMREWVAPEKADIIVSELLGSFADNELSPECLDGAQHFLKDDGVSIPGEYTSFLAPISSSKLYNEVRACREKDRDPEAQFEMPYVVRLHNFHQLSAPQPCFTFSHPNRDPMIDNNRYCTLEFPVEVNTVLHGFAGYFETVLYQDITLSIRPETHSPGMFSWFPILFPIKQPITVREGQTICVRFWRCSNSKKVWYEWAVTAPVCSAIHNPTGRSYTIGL
Sequence of PRMT5/MEP50 complex (Q9BQA1 whole entry, further chain): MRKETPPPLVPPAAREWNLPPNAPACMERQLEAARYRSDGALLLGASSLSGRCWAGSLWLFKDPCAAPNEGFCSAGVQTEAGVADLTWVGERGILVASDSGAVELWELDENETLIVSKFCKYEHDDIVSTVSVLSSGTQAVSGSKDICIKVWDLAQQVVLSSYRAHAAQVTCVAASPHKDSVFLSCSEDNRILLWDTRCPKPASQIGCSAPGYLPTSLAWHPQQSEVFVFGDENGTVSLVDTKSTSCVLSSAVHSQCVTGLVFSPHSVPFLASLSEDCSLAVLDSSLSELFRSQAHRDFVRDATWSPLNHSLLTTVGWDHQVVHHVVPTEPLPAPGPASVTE

SMILES	IC50 [µM]
Nc1nc(N)c2nc3c(ccc4ccccc43)nc2n1	62.1
c1cc2cc(-c3ccc4oc(C5=NCCN5)cc4c3)[nH]c2cc1C1=NCCN1	> 500
CNCC(=O)NC1=CC2C(=O)c3ccc(NC(=O)CNC)cc3C(=O)C2C=C1 (stereo not given)	> 500
CNC(=N)N/N=C(/C)c1ccc2oc3ccc(/C(C)=N/NC(=N)NC)cc3c2c1	18.9

Molecular target: Protein arginine N-methyltransferase 1 (Homo sapiens, UniProt Q99873)
Experiment: Inhibition of recombinant human His-tagged PRMT1 expressed in Escherichia coli BL21 (DE3) using biotin-labeled histone H4-20 as substrate incubated for 8 mins in presence of [3H]-SAM cofactor by scintillation proximity assay

Sequence of Protein arginine N-methyltransferase 1 (Q99873 whole entry): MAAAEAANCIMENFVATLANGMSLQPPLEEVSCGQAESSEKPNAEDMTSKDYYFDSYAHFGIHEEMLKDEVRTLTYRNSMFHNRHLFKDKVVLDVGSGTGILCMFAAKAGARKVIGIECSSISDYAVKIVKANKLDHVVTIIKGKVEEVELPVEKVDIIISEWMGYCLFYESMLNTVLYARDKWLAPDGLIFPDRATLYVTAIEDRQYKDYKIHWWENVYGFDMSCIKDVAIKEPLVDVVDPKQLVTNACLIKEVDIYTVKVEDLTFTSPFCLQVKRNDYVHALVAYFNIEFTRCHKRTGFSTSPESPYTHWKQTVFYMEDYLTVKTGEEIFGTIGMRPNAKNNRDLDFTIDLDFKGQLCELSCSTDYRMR

SMILES	IC50 [µM]
C1=C(/C=C/c2ccc3cc(C4=NCCN4)[nH]c3c2)Cc2cc(C3=NCCN3)ccc21	5
N=C(N)c1ccc2cc(CCc3cc4ccc(C(=N)N)cc4o3)[nH]c2c1	> 10
N=C(N)c1ccc2cc(/C=C/c3cc4ccc(C(=N)N)cc4o3)[nH]c2c1	2.4
N=C(N)c1ccc(NC(=O)c2cc3cc(C(=N)N)ccc3o2)cc1	> 100
C(=C/c1cc2ccc(C3=NCCN3)cc2o1)/c1cc2ccc(C3=NCCN3)cc2[nH]1	7.6
CNC(=N)N/N=C(/C)c1ccc2oc3ccc(/C(C)=N/NC(=N)NC)cc3c2c1	6.9
O=C(Nc1ccc(C2=NCCN2)cc1)c1cc2ccc(C3=NCCN3)cc2o1	> 100
N=C(N)c1ccc2[nH]c(/C=C/c3cc4ccc(C(=N)N)cc4o3)cc2c1	7.5
N=C(N)c1ccc(/C=C/c2cc3cc(C(=N)N)ccc3o2)cc1	10
N=C(N)c1ccc2[nH]c(/C=C/c3cc4cc(C(=N)N)ccc4o3)cc2c1	7.7
O=C(Nc1ccc(C2=NCCN2)cc1)c1cc2cc(C3=NCCN3)ccc2o1	> 100
N=C(N)c1ccc(NC(=O)c2cc3ccc(C(=N)N)cc3o2)cc1	> 100
C(=C\c1cc2ccc(C3=NCCN3)cc2[nH]1)/c1cc2ccc(C3=NCCN3)cc2[nH]1	6.2
N=C(N)c1ccc2sc(/C=C/c3cc4ccc(C(=N)N)cc4o3)cc2c1	16.5
C(=C/c1cc2ccc(C3=NCCN3)cc2o1)/c1cc2cc(C3=NCCN3)ccc2[nH]1	7.9
N=C(N)c1ccc(-c2ccc(-c3ccc(C(=N)N)cc3)o2)cc1 [FURAMIDINE]	8.9
C(=C\c1cc2ccc(C3=NCCN3)cc2[nH]1)/c1ccc(Oc2ccc(C3=NCCN3)cc2)cc1	16.3

Molecular target: Protein arginine N-methyltransferase 3 (Homo sapiens, UniProt O60678)
Experiment: Inhibition of recombinant human His-tagged PRMT3 expressed in Escherichia coli BL21 (DE3) using biotin-labeled SMD1 as substrate incubated for 10 mins in presence of [3H]-SAM cofactor by scintillation proximity assay
Procedure, shortened: as §1

Sequence of Protein arginine N-methyltransferase 3 (O60678 whole entry): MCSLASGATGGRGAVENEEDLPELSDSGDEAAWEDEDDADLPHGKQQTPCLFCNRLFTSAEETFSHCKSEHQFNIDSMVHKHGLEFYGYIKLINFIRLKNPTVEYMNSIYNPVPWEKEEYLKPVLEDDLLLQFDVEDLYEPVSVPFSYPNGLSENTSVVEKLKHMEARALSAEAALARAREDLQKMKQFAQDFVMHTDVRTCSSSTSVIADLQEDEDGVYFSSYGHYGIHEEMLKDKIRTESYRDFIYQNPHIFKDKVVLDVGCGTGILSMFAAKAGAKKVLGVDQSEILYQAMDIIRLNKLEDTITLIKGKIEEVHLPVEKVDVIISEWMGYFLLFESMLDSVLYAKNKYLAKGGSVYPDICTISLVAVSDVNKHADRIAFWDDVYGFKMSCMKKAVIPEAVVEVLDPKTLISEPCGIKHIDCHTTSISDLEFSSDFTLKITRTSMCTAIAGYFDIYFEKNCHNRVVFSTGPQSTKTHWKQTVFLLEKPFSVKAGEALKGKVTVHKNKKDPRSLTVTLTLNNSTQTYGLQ

SMILES	IC50 [µM]
Nc1nc(N)c2nc3c(ccc4ccccc43)nc2n1	55.7
c1cc2cc(-c3ccc4oc(C5=NCCN5)cc4c3)[nH]c2cc1C1=NCCN1	19
CNCC(=O)NC1=CC2C(=O)c3ccc(NC(=O)CNC)cc3C(=O)C2C=C1 (stereo not given)	11.6
CNC(=N)N/N=C(/C)c1ccc2oc3ccc(/C(C)=N/NC(=N)NC)cc3c2c1	8.2
